Our source for the IC50 and Bmax (fM (mg of protein)-1) values is ChEMBL document CHEMBL1130315 (J Med Chem, 1997).

The target in assay [1] is Sodium-dependent dopamine transporter (Rattus norvegicus, UniProt P23977). Put plainly: Binding affinity was evaluated using [3H]WIN-35428 binding to dopamine transporter (DAT) in rat caudate-putamen. Type of assay: tissue-based.
Assay [2] deals with Sigma 2 receptor. The assay is described as follows: Binding affinity was evaluated using [3H]-DTG binding to sigma-2 receptor from rat liver. The method in brief: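 Rat liver membranes (male Sprague-Dawley), 160 μg protein, with 5 nM [3H]DTG plus 1 μM dextrallorphan to mask σ1 sites; 50 mM Tris-HCl pH 8.0, 120 min at 25 °C. Nonspecific binding with 10 μM haloperidol; filtration on poly(ethylenimine)-soaked glass fiber filters, scintillation counting.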

For assay [3], the target named is Sodium-dependent dopamine transporter (Rattus norvegicus) (UniProt P23977). Put plainly: Binding constant(Bmax) of [3H]WIN-35428 at saturation in rat caudate-putamen tissue pre-incubated in buffer at 10 uM (Dopamine transporter). Type of assay: tissue-based. The essentials: (§1)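 Rat caudate-putamen homogenate in Krebs-HEPES buffer pH 7.4, preincubated 1 h on ice with buffer alone, 100 nM or 10 μM ligand, then washed by two centrifugations. Twelve-point saturation with 0.1–25 nM [3H]WIN 35,428, 1 h on ice; filtration. Bmax and KD fitted by nonlinear least squares across replicate experiments, with standard errors; protein by modified Lowry.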
Sequence of Sodium-dependent dopamine transporter (Rattus norvegicus) (P23977 whole entry): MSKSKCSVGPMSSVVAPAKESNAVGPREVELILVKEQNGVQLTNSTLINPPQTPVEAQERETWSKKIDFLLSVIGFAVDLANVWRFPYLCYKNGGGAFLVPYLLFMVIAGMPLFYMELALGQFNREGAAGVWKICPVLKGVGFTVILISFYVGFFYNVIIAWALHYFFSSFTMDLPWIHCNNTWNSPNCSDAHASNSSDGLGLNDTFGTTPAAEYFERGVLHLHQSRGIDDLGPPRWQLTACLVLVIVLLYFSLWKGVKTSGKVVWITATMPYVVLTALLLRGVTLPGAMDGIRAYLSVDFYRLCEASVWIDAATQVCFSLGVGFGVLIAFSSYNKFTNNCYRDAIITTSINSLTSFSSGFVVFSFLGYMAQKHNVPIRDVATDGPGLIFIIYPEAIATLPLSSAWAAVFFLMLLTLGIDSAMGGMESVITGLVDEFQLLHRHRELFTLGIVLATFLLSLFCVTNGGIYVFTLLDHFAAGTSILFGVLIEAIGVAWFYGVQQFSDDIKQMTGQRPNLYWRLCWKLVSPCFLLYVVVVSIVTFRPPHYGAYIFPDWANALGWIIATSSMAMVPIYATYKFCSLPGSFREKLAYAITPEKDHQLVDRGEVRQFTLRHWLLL

Assay [4] has the same target. Put plainly: Binding constant(Bmax) of [3H]WIN-35428 at saturation in rat caudate-putamen tissue pre-incubated in buffer (Dopamine transporter). Type of assay: tissue-based. The method in brief: as §1
Assay [5] shares this target. Put plainly: Binding constant(Bmax) of [3H]WIN-35428 at saturation in rat caudate-putamen tissue preincubated in buffer at 100 nM (Dopamine transporter). It counts as tissue-based. The method in brief:
as §1

Sequence of Sodium-dependent dopamine transporter (P23977 whole entry): as above

A word on the IC50: it is the concentration that inhibits the measured activity by half. Lower therefore signals greater potency. Regarding `CC1CN(CCCn2c3ccccc3c3cc(N=C=S)ccc32)CC(C)N1C` (stereo not drawn), the concentration for half-maximal inhibition (IC50) in assay [1] was 1330 nM.
Consider `CC1CN(CCCn2c3ccccc3c3ccccc32)CC(C)N1CCN=C=S` (stereo not drawn), for which the IC50 was found to be 1440 nM in assay [2] and 1250 nM in assay [1].
For `CC1CN(CCCn2c3ccccc3c3ccccc32)CC(C)N1CCCN=C=S` (stereo not drawn), the IC50 in assay [2] was determined as 877 nM; in assay [1], 523 nM.
For `C[C@H]1CN(CCCn2c3ccccc3c3ccccc32)C[C@H](C)N1C`, the figures for the half-inhibitory concentration (IC50) in assay [2] and in assay [1] were 294 nM and 244 nM, respectively.
In the same order, the values of `C[C@@H]1CN(CCCn2c3ccccc3c3ccccc32)C[C@H](C)N1` [RIMCAZOLE] are 386 nM and 57.6 nM.
With `CC1CN(CCCn2c3ccccc3c3ccccc32)CC(C)N1CCCCCCN=C=S` (stereo not drawn), the Bmax (fM (mg of protein)-1) came out at 6.65 in assay [3], 537 in assay [4] and 167 in assay [5]. In assay [2], this molecule displayed an IC50 of 211 nM.
